Test results taken from PMC3210410 (Bioorganic & medicinal chemistry letters, 2011).
Like-named read-outs stand apart in the source and are kept apart here.

Tests used:
Assay type in all cases: biochemical
ADAM17/TACE = ADAM17/TACE (Homo sapiens, UniProt P78536); experiment: TACE inhibition; conditions: data not shown
MMP-13 [1] = biological target: T1, MMP-13 (Homo sapiens, UniProt P45452); experiment: FRET triple-helical peptide; conditions: for MMP-13 % Inhibition: 40 μM compound, fTHP-15 substrate, triplicate
Method in brief: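 Triple-helical fTHP-15 FRET substrate, whose conformation engages protease secondary binding sites (exosites), cleaved by MMP-13 with each test compound at 40 μM. Activity is reported as percent inhibition from triplicate assays.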

MMP-13 [2] = biological target: T1, MMP-13; experiment: Dual inhibition kinetic assays; conditions: compound 4 with either compound 1 or 3
MMP-13 [3] = biological target: T1, MMP-13; experiment: Single inhibitor kinetic assays with MMP-13 and fTHP-15; conditions: for mode of inhibition of MMP-13-mediated hydrolysis of the fTHP: Lineweaver-Burk plot, lines crossing on X axis
MMP-13 [4] = biological target: T1, MMP-13; experiment: RP-HPLC-based secondary screen for artifactual inhibition; conditions: data not shown
Method in brief: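 Checks for fluorescence artifacts in the FRET assay. […] fTHP-15 substrate is analysed by RP-HPLC before and after adding test compound, so fluorescence interference can be separated from true inhibition of MMP-13.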

ADAM17/TACE, sequence (P78536 215-824): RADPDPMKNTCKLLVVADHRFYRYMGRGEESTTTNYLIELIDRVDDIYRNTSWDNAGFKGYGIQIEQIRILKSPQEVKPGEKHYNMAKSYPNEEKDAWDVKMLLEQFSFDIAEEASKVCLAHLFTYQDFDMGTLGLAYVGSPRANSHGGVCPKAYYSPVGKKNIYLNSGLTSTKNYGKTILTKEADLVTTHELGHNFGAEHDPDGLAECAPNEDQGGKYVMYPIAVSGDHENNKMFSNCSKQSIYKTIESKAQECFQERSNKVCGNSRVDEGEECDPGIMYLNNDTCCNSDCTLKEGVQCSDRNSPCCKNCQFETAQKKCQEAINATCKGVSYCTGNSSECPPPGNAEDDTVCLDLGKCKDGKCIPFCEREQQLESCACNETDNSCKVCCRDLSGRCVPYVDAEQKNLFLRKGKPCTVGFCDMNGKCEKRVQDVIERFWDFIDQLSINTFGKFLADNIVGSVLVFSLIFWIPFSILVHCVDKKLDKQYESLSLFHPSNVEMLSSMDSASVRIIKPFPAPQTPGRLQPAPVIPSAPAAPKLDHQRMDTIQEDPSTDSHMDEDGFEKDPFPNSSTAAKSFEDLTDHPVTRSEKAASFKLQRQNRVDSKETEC

Oc1nc(SCc2ccc(Cl)cc2)nc2c1CCC2 [Compound 4]
inhibition of TACE (ADAM17/TACE): do not inhibit | inhibition at 40 µM (MMP-13 [1]; read-out: Inhibition (%) at [inhibitor] = 40 μM, MMP-13): 51% | binding relation in dual inhibition kinetics (MMP-13 [2]): non-mutually exclusive binding

CCCc1cc(O)nc(SCc2ccc(Cl)cc2)n1 [Compound 9]
MMP-13 % Inhibition (MMP-13 [1]; SD <10% (Table 1)): inactive

Oc1nc(SCc2ccc(Cl)cc2)nc2ccccc12 [Compound 16]
MMP-13 % Inhibition (MMP-13 [1]; SD <10% (Table 1)): inactive

Oc1[nH]c(SCc2ccc(Cl)cc2)nc2nncc1-2 [Compound 17]
MMP-13 % Inhibition (MMP-13 [1]; SD <10% (Table 1)): inactive

O=c1[nH]c(SCc2ccc(Cl)cc2)nc(O)c1Cc1ccccc1 [Compound 18]
MMP-13 % Inhibition (MMP-13 [1]; SD <10% (Table 1)): inactive

CC(=O)Nc1c(O)nc(SCc2ccc(Cl)cc2)nc1O [Compound 19]
MMP-13 % Inhibition (MMP-13 [1]; SD <10% (Table 1)): inactive

Cc1ccc(CSc2nc(O)c3c(n2)CCC3)cc1 [Compound 20, 2-[(4-methylphenyl)methylsulfanyl]-1,5,6,7-tetrahydrocyclopenta[d]pyrimidin-4-one]
mode of inhibition of MMP-13-mediated hydrolysis of the fTHP (MMP-13 [3]): non-competitive | fold more potent as MMP-13 inhibitor than lead compound 4 (MMP-13 [3]; relative to compound 4): approximately 5 fold | inhibition of TACE (ADAM17/TACE): do not inhibit | inhibition at 40 µM (MMP-13 [1]; read-out: MMP-13 % Inhibition): 68.7% | inhibition in RP-HPLC secondary screen (MMP-13 [4]): inhibitors

COC(=O)c1ccc(CSc2nc3c(c(=O)[nH]2)CCC3)cc1 [Compound 24, methyl 4-[(4-oxo-1,5,6,7-tetrahydrocyclopenta[d]pyrimidin-2-yl)sulfanylmethyl] benzoate]
mode of inhibition of MMP-13-mediated hydrolysis of the fTHP (MMP-13 [3]): non-competitive | inhibition of TACE (ADAM17/TACE): do not inhibit | inhibition at 40 µM (MMP-13 [1]; read-out: MMP-13 % Inhibition): 62.5% | inhibition in RP-HPLC secondary screen (MMP-13 [4]): inhibitors

O=C(CSc1nc2c(c(=O)[nH]1)CCC2)c1ccccc1 [Compound 30]
MMP-13 % Inhibition (MMP-13 [1]; SD <10% (Table 2)): inactive

O=c1[nH]c(SCc2coc(-c3cccc(Cl)c3)n2)nc2c1CCC2 [Compound 31]
MMP-13 % Inhibition (MMP-13 [1]; SD <10% (Table 2)): inactive

Cc1oc(-c2cccc(Cl)c2)cc1CSc1nc2c(c(=O)[nH]1)CCC2 [Compound 32]
MMP-13 % Inhibition (MMP-13 [1]; SD <10% (Table 2)): Inactive

Cc1cccc(CSc2nc(O)c3c(n2)CCCC3)c1 [Compound 34]
MMP-13 % Inhibition (MMP-13 [1]; SD <10% (Table 2)): inactive
